Compound activity: PubChem, several laboratories
PPC-1+TRAIL kill – compounds killing PPC-1 cancer cells with TRAIL present (potentiator screen, no TRAIL-free arm) | PPC-1 cells + TRAIL, ATPLite viability luminescence | cell killing (% activity), % at 4 µM or 5 µM | 220,000 compounds, 0.41% hits;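 active = cell killing above 50% in the first pass at 4 µM, then a duplicate retest at 5 µM averaging 50% or more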
TRAIL sens C8 – sensitizes caspase-8 expressing cells to TRAIL; NB7+C8 cells + TRAIL, ATPlite viability luminescence; inhibition (viability loss, TRAIL sensitization), % at 10 µM; 360,000 compounds, 1% hits;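 active = compounds causing at least 50% loss of cell viability in the single-dose screen, relative to plate controls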
HSP90 refold inh – HSP90 refolding inhibition in rabbit reticulocyte lysate | inhibition, % at 5.6 µM | luciferase refolding luminescence, 3 h | AID 1789 | 290,000 compounds, 0.91% hits;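 active = inhibition above the screen-wide mean plus 3 SD, computed separately per campaign, cut at about 16% in these data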;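 note: inhibitors lower the luminescence because luciferase stays unfolded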
STAT3 blocker – STAT3 signaling inhibition. 190,000 compounds, 0.89% hits. U3A cells, IL-6 STAT3-luciferase reporter, luminescence; host cell line lacks STAT1. inhibition, % at 5.5 µM. AID 862;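 active = inhibition above the mean inhibition across all screened compounds plus 3 SD, cut at about 44% in these data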
FLuc inhib CS – Photinus pyralis luciferase inhibition counter-screen; P08659; ATPLite firefly luciferase biochemical luminescence, 10 min; inhibition, % at 10 µM; 200,000 compounds, 1.5% hits;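 active = inhibition above about 50% when tested at 10 µM, limit read from the data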
Target sequence (P08659 whole entry, looked up): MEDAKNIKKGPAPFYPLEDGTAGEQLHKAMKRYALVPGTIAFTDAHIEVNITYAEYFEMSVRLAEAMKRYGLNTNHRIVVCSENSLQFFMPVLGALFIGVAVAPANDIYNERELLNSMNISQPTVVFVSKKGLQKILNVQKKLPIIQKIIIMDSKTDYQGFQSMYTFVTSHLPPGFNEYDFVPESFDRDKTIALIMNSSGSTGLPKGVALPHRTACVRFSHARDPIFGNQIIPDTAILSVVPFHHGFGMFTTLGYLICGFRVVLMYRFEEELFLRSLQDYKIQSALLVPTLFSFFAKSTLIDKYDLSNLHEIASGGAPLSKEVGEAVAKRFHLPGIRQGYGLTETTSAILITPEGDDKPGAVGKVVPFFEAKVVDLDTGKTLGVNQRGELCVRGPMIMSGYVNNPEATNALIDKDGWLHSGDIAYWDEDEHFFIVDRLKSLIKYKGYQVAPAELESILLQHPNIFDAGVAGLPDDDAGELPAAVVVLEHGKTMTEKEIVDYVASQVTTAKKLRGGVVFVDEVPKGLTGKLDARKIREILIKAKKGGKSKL
FLuc stim CS – affects firefly luciferase, flagging false hits in luciferase stimulation screens | P08659 | ATPlite luciferase biochemical, luminescence, 10 min; 0 = ATP-free wells, 1 = DMSO control | activation factor at 10 µM | 200,000 tested, under 10 active | AID 1027;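 active = luciferase activation factor, scaled between plate controls, of at least 2 with compound at 10 µM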
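Assay system: Luciferase/luciferin reagent mix; Medium: PBS as buffer for the ATP substrate; Dosing: test compounds dosed from 2 mM stocks in 100% DMSO; Times: 10 min, room temperature; Signal: luminescence from luciferase reaction; Read-out: luciferase activation; Controls: No-ATP low control, compound-free enzyme-plus-ATP high control.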
Each line names hits and unclear results; the compound was inactive in the other large screens. Sampled rows, rich in hits. Any-hit rate of the full collection: about 2.2%.

NC(=O)C1CCN(CC(=O)Nc2cccnc2Cl)CC1	none
COc1ccc(/C=C2\CCc3ccccc3C2=O)cc1O	TRAIL sens C8 66 (no result: PPC-1+TRAIL kill, STAT3 blocker, FLuc inhib CS, FLuc stim CS)
N/C(=N\OC(=O)c1cc(Br)ccc1Cl)c1ccccn1	FLuc inhib CS 52
N/C(=N\OC(=O)c1cccc([N+](=O)[O-])c1)c1ccccn1	FLuc inhib CS 67
CC(Sc1nc(=O)cc(N)n1CCc1ccccc1)C(=O)NCc1ccccc1 (configuration not stated)	none
Cc1nn(-c2ccccc2)c(Cl)c1/C=N/Nc1nc2ccccc2[nH]1	FLuc inhib CS 65
COc1ccc(C/C(N)=N/OC(=O)c2cccc([N+](=O)[O-])c2)cc1	none
CC[C@]12C(=O)N(C)C[C@H]([C@@H]3C(=O)N(C)C(=O)[C@@H]31)N2C(=O)c1ccc(F)cc1	none (no result: PPC-1+TRAIL kill, HSP90 refold inh, STAT3 blocker, FLuc inhib CS, FLuc stim CS)
Cc1ccc(NC(=O)CN2CCN(S(=O)(=O)c3ccc(F)cc3)CC2)cc1C	none (no result: PPC-1+TRAIL kill, HSP90 refold inh, STAT3 blocker, FLuc inhib CS, FLuc stim CS)
CCN(CC)c1ccc(/C=C/c2ccc3ccc(OC)cc3[n+]2CC)cc1	TRAIL sens C8 57 (no result: PPC-1+TRAIL kill, STAT3 blocker, FLuc inhib CS, FLuc stim CS)
COc1cc(/C=N/NC(=O)c2ccc(F)cc2)ccc1OC(=O)c1ccco1	none
CCn1c(SCC(=O)Nc2nccc(C)n2)nc2ccccc21	none (no result: STAT3 blocker, FLuc inhib CS, FLuc stim CS)
CCOC(=O)c1c2c(n(-c3ccc(OC)cc3)c1C)C(=O)C(=O)c1ccccc1-2	TRAIL sens C8 95.5 (no result: PPC-1+TRAIL kill, HSP90 refold inh, STAT3 blocker, FLuc inhib CS, FLuc stim CS)
COc1ccc(C2=NC(c3ccccc3)CO2)cc1 (configuration not stated)	HSP90 refold inh 16 (no result: TRAIL sens C8)
Cc1c(C)c2ccc(OCC(=O)N3CCC(C(=O)O)CC3)cc2oc1=O	HSP90 refold inh 16 (no result: PPC-1+TRAIL kill, STAT3 blocker, FLuc inhib CS, FLuc stim CS)
CN(Cc1ccccc1)C(=O)c1ccc(Nc2nc(C(N)Cc3ccc(C(F)(F)F)cc3)cs2)nc1 (configuration not stated)	TRAIL sens C8 93 (no result: PPC-1+TRAIL kill, HSP90 refold inh, STAT3 blocker, FLuc inhib CS, FLuc stim CS)
Cc1cccc(NC(=S)NCc2ccccc2Cl)c1C	none (no result: PPC-1+TRAIL kill, STAT3 blocker, FLuc inhib CS, FLuc stim CS)
CCCCOc1cccc(-c2cc(C(=O)NNC(=S)NCC)c3ccccc3n2)c1	none
COc1ccc(CNC(=O)Cc2ccc(NC(=O)C3=C(C)OCCS3)cc2)cc1	TRAIL sens C8 71 (no result: PPC-1+TRAIL kill, STAT3 blocker, FLuc inhib CS, FLuc stim CS)
COc1ccc2sc3ccccc3c(=O)c2c1OC	none
O=C(O)c1cc(S(=O)(=O)N2CCN(C(=O)c3ccco3)CC2)c(Cl)cc1Cl	none (no result: PPC-1+TRAIL kill, STAT3 blocker, FLuc inhib CS, FLuc stim CS)
CCCc1cc(=O)[nH]c(SCC(=O)Nc2sc(C(N)=O)c(C)c2C(=O)OCCOC)n1	TRAIL sens C8 85.2 (no result: PPC-1+TRAIL kill, HSP90 refold inh, STAT3 blocker, FLuc inhib CS, FLuc stim CS)
CN(C)c1ccc(NC(=O)Cc2ccccc2)c2ccccc12	none (no result: PPC-1+TRAIL kill, STAT3 blocker, FLuc inhib CS, FLuc stim CS)
Brc1ccc(-c2ccc(/C=N/Nc3nc4ccccc4[nH]3)o2)cc1	TRAIL sens C8 52, FLuc inhib CS 81
Cc1ccccc1/C=N/Nc1nc2ccccc2[nH]1	none
COc1cc(OC)c(OC)cc1/C=C/c1cc(C(=O)O)c2ccccc2n1	none
C=CCNc1ncnc2c1ncn2C1OC(CO)C(O)C1O (configuration not stated)	TRAIL sens C8 56.6
CC(=O)Nc1ccc(C2NC(=O)c3ccccc3O2)cc1 (configuration not stated)	none
O=C(N/N=C/C1CC=CCC1)c1ccc(Cl)cc1O (configuration not stated)	FLuc inhib CS 55
COC(=O)/C=C/c1c(C)nc(NCc2ccccc2)nc1Cl	none (no result: PPC-1+TRAIL kill, STAT3 blocker, FLuc inhib CS, FLuc stim CS)
Cc1ccccc1-n1nnnc1SCC(N)=O	none
CC(=O)Nc1ccc2c(c1)nc1n2CCSC1	none
Cc1cc(NC(=O)c2cnc3ccccn3c2=O)no1	none (no result: PPC-1+TRAIL kill, TRAIL sens C8, FLuc inhib CS, FLuc stim CS)
Cc1ccc(C(=O)NCC(=O)NCC(=O)OCc2ccc(F)cc2)cc1	none
O=C(N/N=C/c1ccc2c(c1)OCO2)c1cccs1	FLuc inhib CS 75
Fc1ccc2[nH]c3c(N4CCc5ccccc5C4)ncnc3c2c1	none (no result: STAT3 blocker, FLuc inhib CS, FLuc stim CS)
O=c1[nH]c(Nc2ccc(F)cc2)cc2ccccc12	HSP90 refold inh 16.4
COc1cccc(/C=N/NC(=O)C(C)n2nc(C)c([N+](=O)[O-])c2C)c1O (configuration not stated)	TRAIL sens C8 54.9
Cc1c(C(=O)O/N=C(\N)c2ccccn2)cccc1[N+](=O)[O-]	TRAIL sens C8 75 (no result: STAT3 blocker, FLuc inhib CS, FLuc stim CS)
CC(C)Oc1ccc(CN2CCC2(C)C(=O)NCc2cccc3ccccc23)cc1 (configuration not stated)	none (no result: PPC-1+TRAIL kill, HSP90 refold inh, STAT3 blocker, FLuc inhib CS, FLuc stim CS)
Cc1ccc2nc(NC(=S)NC(=O)c3cccs3)sc2c1	TRAIL sens C8 79, FLuc inhib CS 90
NC(=O)c1ccccc1NC(=O)/C=C/c1cccc(Cl)c1	FLuc inhib CS 56
Cc1ccc(C(=O)N/N=C\c2cccc(OC(=O)c3cccc(F)c3)c2)cn1	TRAIL sens C8 54 (no result: PPC-1+TRAIL kill, STAT3 blocker, FLuc inhib CS, FLuc stim CS)
